Screening data as filed in PubChem BioAssay.
PostGolgi ctrl – growth of the yeast control strain, post-Golgi counter-screen. efflux-deficient yeast background strain, growth absorbance A615, 16 h. inhibition, % at 10 µM. hit rate 5% among 98,000
Yeast lifespan up – yeast lifespan extension; S. cerevisiae growth with nicotinamide, OD615; deaD strain in restrictive glucose medium; inhibition of the nicotinamide effect, % at 10 µM; hit rate 0.68% among 130,000; AID 775;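 active = inhibition above a set limit, placed 3 SD over the median of all compounds, cut at about 26% in these data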
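System: DeaD-strain S. cerevisiae / Buffer or medium: CSMM-D, restrictive glucose (dextrose) synthetic minimal medium / Probe or stimulus: nicotinamide, 1.5 mM, co-present with compound / Compound: one concentration, 10 µM, DMSO 0.25% / Incubation: 48 h compound exposure at 30 °C, humidified / Technique: optical density (absorbance) at 615 nm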
PostGolgi yeast – growth inhibition of a yeast mutant, post-Golgi transport screen | post-Golgi transport phenotypic cell assay | inhibition, % at 10 µM | hit rate 0.9% among 98,000;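 note: yeast cells grown in 1536-well plates; yeast grown about 18 h at 30C before absorbance read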
BB579 growth dn – chemicals that inhibit yeast BB579 growth in restrictive medium (lifespan-shortening candidates); inhibition, % at 10 µM; AID 804; S. cerevisiae BB579 growth, OD615, 48 h; hit rate 0.51% among 140,000;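 active = inhibition above a set limit, 3 SD over the mean compound inhibition, cut at about 44% in these data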
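Material: Saccharomyces cerevisiae DeaD strain BB579, replicative lifespan model yeast; buffer or medium: CSMM-D restrictive synthetic medium containing dextrose (glucose); compound: 10 µM single dose, DMSO 0.25%; timing: 48 h compound exposure at 30 °C after 4 h preincubation; signal: turbidity as optical density at 615 nm; benchmarks: positive control amphotericin B 10 µg/mL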
Hits are given with their value; 0 = inactive; - = no result given. Only a selection was taken, and hits are over-represented in it overall. Cut-off read from the data, not from the text of the source, unless noted: active = inhibition above about 30%; inactive = the rest.

SMILES | PostGolgi ctrl | Yeast lifespan up | PostGolgi yeast | BB579 growth dn
COC(=O)C1CCN(S(=O)(=O)Cc2ccccc2)CC1 | 0 | 0 | 0 | 0
COc1cc(CNCc2ccccn2)ccc1OCc1ccc(Cl)cc1Cl | 49 | 0 | 0 | 0
CCCn1c(SCC(N)=O)nnc1-c1ccco1 | 0 | 0 | 0 | 0
CCOc1ccc2nc(NS(=O)(=O)Cc3ccccc3)sc2c1 | 0 | 0 | 0 | 0
COc1cccc(C(=O)COC(=O)c2ccc(NC(C)=O)cc2)c1 | - | 0 | - | 0
CCc1cc(-c2n[nH]c(=S)n2Cc2ccccc2)cs1 | 0 | 0 | 0 | 0
Cc1cccc(NC(=O)C2c3ccccc3C(=O)N3CCc4ccccc4C23)n1 (centres undefined) | 0 | 0 | 0 | 0
CC1CCCC(C)N1C(=O)CSc1nnc(C2CCCCC2)o1 (centres undefined) | 0 | 0 | 0 | 0
O=C(C1CCN(S(=O)(=O)c2ccccc2)CC1)N1CCOCC1 | 0 | 0 | 0 | 0
COCC(=O)/C=C1\Sc2ccccc2N1C | 36 | 0 | 0 | 0
N#Cc1ccc(-c2ccc(OCC(O)Cn3nnc4ccccc43)cc2)cc1 (centres undefined) | 34.7 | 0 | 0 | 0
CCN1/C(=C(\O)c2ccccc2)C(=O)c2ccccc2S1(=O)=O | 0 | 0 | 0 | 100
CCCn1c(/N=C/c2c[nH]c3ccccc23)nc2ccccc21 | 0 | 0 | 0 | 0
COc1ccc(C2C(=O)c3ccccc3C2=O)cc1 | - | 32 | - | 0
O=C1c2ccccc2NC(c2ccc(Cl)cc2Cl)N1Cc1ccccc1 (centres undefined) | 36 | 0 | 0 | 0
CCOC(=O)c1c(C)n(C)c2ccc(OCCN(C)C)cc12 | 0 | 0 | 0 | 0
Cc1nnc(SCC(=O)N2c3ccccc3Sc3ccccc32)n1N | 0 | 0 | 0 | 0
Oc1ccc(Cl)cc1Cc1cc(Cl)ccc1O | - | 0 | - | 83.7
CCOc1ccc(-c2[nH]ncc2Oc2ccccc2OCC)c(O)c1 | 57 | 0 | 91 | 0
Cc1ccc(S(=O)(=O)N2C(=O)CCC2C(=O)Nn2cnnc2)cc1 (centres undefined) | 0 | 0 | 0 | 0
CC(NC(=O)C1(c2cccs2)CCOCC1)c1ccccc1 (centres undefined) | - | 0 | - | 0
O=C(O)CCCn1nc(-c2ccccc2)c2ccccc21 | 0 | 0 | 0 | 0
N#C/C(=C\c1ccc(Sc2ccc(Cl)cc2)o1)c1nc2ccccc2[nH]1 | - | 0 | - | 0
CCOc1ccc2c(c1)c(C(C)=O)c(C)n2-c1ccccc1 | 41 | 0 | 0 | 0
Cc1ccc(-n2nc(CN3CCOCC3)c(-c3ccccc3)c2N)c(C)c1 | - | 0 | - | 0
SMILES | PostGolgi ctrl | Yeast lifespan up | PostGolgi yeast | BB579 growth dn
CN1CCN(C(=O)c2ccc3c(c2)N(Cc2ccc(Cl)cc2)C(=O)c2ccccc2S3=O)CC1 (centres undefined) | 0 | 0 | 0 | 0
COc1cc2nc(SCc3ccc(F)cc3)n(Cc3cccs3)c(=N)c2cc1OC | 0 | 0 | 0 | 0
Cc1c(C(=O)Nc2ccccc2)sc2nc[nH]c(=O)c12 | - | 0 | - | 0
CCCCSc1nnc(-c2cc(Br)ccc2N)c(=O)[nH]1 | 35.7 | 0 | 0 | 0
CC(CCc1ccccc1)NC(=O)CN1CCN(Cc2ccc(Cl)cc2)C1=O (centres undefined) | 0 | 0 | 0 | 0
C=C(C)COc1ccc(-c2[nH]ncc2Oc2ccccc2OC)c(O)c1 | 0 | 0 | 0 | 79
Cc1ccc2cc(C#N)c(N3CCCC3)nc2c1C | 47 | 0 | 0 | 0
O=C(Nc1cccc2ccccc12)c1nn(C23CC4CC(CC(C4)C2)C3)cc1[N+](=O)[O-] | 84.7 | 0 | 46.7 | 0
CCOC(=O)c1c(C)n(C)c2ccc(OC(C)C(=O)OC)cc12 (centres undefined) | 32 | 0 | 0 | 0
COc1ccc(C(CNC(=O)c2cccc(Br)c2)N2CCCC2)cc1 (centres undefined) | 0 | 123 | 0 | 0
O=C(O)c1ccc2nc(-c3ccccc3)sc2c1 | - | 0 | - | 47.4
O=C(c1cc(-c2ccc(Cl)cc2)n(-c2ccc(Cl)c(Cl)c2)n1)N1CCOCC1 | 40.4 | 0 | 0 | 0
Cc1ccc(OCCCCn2cnc3ccccc32)c(C)c1 | 32 | 0 | 0 | 0
CCOC(=O)/C(N=Nc1sc(C(=O)OC)c(C)c1C(=O)OCC)=C(\O)CCl | - | 0 | - | 0
Cc1csc(SCC(=O)NC(=O)Cc2ccccc2)n1 | - | 0 | - | 0
COc1cc(/C=N/NC(=O)CN2CCCCC2)ccc1OCc1ccc(Br)cc1 | - | 0 | - | 0
Oc1ccc(Cl)cc1CNCC1CCCO1 (centres undefined) | 0 | 0 | 0 | 0
CCc1nnc(N2C(=O)c3ccc(Oc4ccc([N+](=O)[O-])cc4)cc3C2=O)s1 | - | 51.8 | - | 0
CNC(=O)CSc1nnc(SCCC(=O)O)s1 | - | 0 | - | 0
CCOC(=O)COc1ccccc1/C=C\[N+](=O)[O-] | - | 43.6 | - | 0
CC(C)n1c(C(=O)OCC(=O)NCc2ccc3c(c2)OCO3)cc2sccc21 | 37.4 | 0 | 0 | 0
N=C(N)N1CCc2ccccc2C1 | - | 0 | - | 0
O=C(Nc1scc(-c2ccccc2)c1C(=O)O)c1ccco1 | 0 | 42 | 0 | 0
C=C(C)COc1ccc(-c2n[nH]c(C)c2-c2ccc(Br)cc2)c(O)c1 | 0 | 0 | 0 | 0
COc1cccc(CC(=S)N2CCOCC2)c1 | - | 0 | - | 0
SMILES | PostGolgi ctrl | Yeast lifespan up | PostGolgi yeast | BB579 growth dn
O=C(COc1ccccc1Cl)NCc1ccncc1 | 0 | 0 | 0 | 0
COc1ccc(CNC(=O)C2CCN(c3nc(OC)nc(OC)n3)CC2)cc1 | 0 | 90 | 0 | 0
O=C1C=CC(=O)N1c1ccc(OC(F)F)cc1 | - | 0 | - | 0
CCOC(=O)Cn1c(=NC(=O)c2nc3ccccc3s2)sc2cc(S(N)(=O)=O)ccc21 | - | 0 | - | 0
O=C(N1CCN(c2ccccn2)CC1)N1c2ccccc2Sc2ccccc21 | 85 | 0 | 0 | 0
Cc1cccc(OCCNc2cc(N3CCN(CCO)CC3)ccc2[N+](=O)[O-])c1 | - | 0 | - | 0
O=C1c2ccccc2CN1CCSC(=S)N1CCOCC1 | - | 0 | - | 0
CC1C/C(=N/N=C2/NC(=O)CS2)CC(C)(C)C1 (centres undefined) | 34 | 0 | 0 | 0
COc1cccc(C(=O)O/N=C(\N)c2ccncc2)c1 | 0 | 0 | 0 | 0
NC(=O)c1cccc2c3c([nH]c12)CCCC3 | 0 | 0 | 0 | 0
Nc1cc(C(=O)c2ccccc2)ccc1N1CCOCC1 | - | - | - | 0
Cc1onc(-c2ccccc2)c1C(=O)Nc1nc2c(s1)CCCC2 | 34 | 0 | 0 | 0
O=C(NC1CCCCC1)N1CCSC1=Nc1ccccc1 | 49.8 | 0 | 0 | 0
Cc1cc(Br)ccc1OCC(=O)N(Cc1nc(-c2ccccc2)no1)C(C)C | 0 | 0 | 0 | 0
O=c1c2cc(N3CCOCC3)ccc2[nH]c(=S)n1CCN1CCCC1 | 0 | 0 | 0 | 0
O=C(N/N=C/c1ccc(OC(=O)c2ccccc2)cc1)c1ccc(CN2CCOCC2)cc1 | 0 | 0 | 80 | 0
